Most compounds without a hit are left out; they make up all but 3.3% or so of the library.
ABCB6 inh 2 = ABCB6 transporter inhibitors, primary screen, K562-ABCB6 cells, flow cytometry, MLPCN library | ATP-binding cassette sub-family B member 6 (Homo sapiens), Q9NP58 | K562-ABCB6 porphyrin accumulation, 1 h; stronger effect = lower value | fluorescence ratio to DMSO, % at 10 µM | actives 0.19% (n = 360,000);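 active = fluorescence ratio to DMSO below 75%, the collection mean minus 3 SD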;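 note: signal is porphyrin accumulated inside mitochondria; 100% equals median channel fluorescence of DMSO control wells; lower ratio means ABCB6 inhibition with less porphyrin fluorescence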
Target sequence (Q9NP58 whole entry, looked up): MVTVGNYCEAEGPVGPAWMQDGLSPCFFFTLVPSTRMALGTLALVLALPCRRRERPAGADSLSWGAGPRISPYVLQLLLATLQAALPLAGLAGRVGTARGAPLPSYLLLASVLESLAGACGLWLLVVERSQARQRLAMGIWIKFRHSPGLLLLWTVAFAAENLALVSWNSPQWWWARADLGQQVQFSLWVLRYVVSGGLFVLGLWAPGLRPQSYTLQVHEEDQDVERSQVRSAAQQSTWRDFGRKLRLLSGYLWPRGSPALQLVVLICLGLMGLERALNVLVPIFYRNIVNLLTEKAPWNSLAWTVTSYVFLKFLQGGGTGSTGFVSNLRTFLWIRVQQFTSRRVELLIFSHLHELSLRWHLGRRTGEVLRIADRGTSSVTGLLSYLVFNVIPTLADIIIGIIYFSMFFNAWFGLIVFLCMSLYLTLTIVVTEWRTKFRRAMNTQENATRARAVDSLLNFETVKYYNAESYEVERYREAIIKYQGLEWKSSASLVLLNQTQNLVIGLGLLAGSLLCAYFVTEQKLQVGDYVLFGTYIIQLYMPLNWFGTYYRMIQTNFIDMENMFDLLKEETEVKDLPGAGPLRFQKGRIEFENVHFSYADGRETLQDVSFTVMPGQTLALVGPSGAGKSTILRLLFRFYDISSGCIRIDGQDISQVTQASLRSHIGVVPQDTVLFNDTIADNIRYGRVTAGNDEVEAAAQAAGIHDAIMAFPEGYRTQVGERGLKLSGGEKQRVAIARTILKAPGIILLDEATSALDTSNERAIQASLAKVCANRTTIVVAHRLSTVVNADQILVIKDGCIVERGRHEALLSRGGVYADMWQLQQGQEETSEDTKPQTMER
FXN GAA850 act = FXN promoter activators, primary screen, cell-based, luciferase luminescence, HEK293 lucGAA850. HEK293 lucGAA850 FXN promoter luciferase reporter, 24 h; percent of 10 µM SAHA response. activation, % at 6 µM. actives 0.56% (n = 360,000);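 active = activation above the average of all compounds screened plus 3 SD, cutoff fixed separately per campaign, cut at about 7.5% in these data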;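 note: 0% = DMSO wells and 100% = 10 µM SAHA wells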
AHR act = AHR activators, primary screen, cell-based, luminescence, luciferase reporter, human. actives 2.5% (n = 320,000). activation, % at 5 µM. AHR-responsive luciferase reporter cells; in the data active = activation above about 47%;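 note: 0% = vehicle wells and 100% = reference agonist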
STAT3 act-1 = IL-6 driven STAT3 reporter potentiators, primary screen, U3A cells, luciferase, luminescence, MLSCN library. activation (% of control), % at 5.6 µM. actives 0.91% (n = 190,000). IL-6 STAT3-luciferase reporter; 100% = signal with IL-6 EC80 alone;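 active = activation above the screen-wide mean of compound activation plus 3 SD, cut at about 130% in these data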;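 note: 0% = background luminescence of wells with medium and substrate only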
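Test system: Human STAT1-deficient U3A cells with stable STAT3-luciferase reporter | Also added: Interleukin-6, 33 ng/mL | Timing: Compound pre-incubation 1 h before IL-6, then 6 h stimulation at 37 °C | Technique: Luciferase reporter luminescence | Read-out: Percent of IL-6-only median luminescence | Benchmarks: IL-6-only wells as 100% reference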
STAT3 act-2 = STAT3 reporter potentiators, retest of hits, confirmation, U3A cells, luciferase, luminescence. shares compounds with STAT3 act-1. IL-6 potentiation; U3A cells lack STAT1; 100 means same as IL-6 alone. potentiation (% of control), % at 5.7 µM. actives 64% (n = 1,200). AID 1267, 2008;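 active = percent activation of the STAT3 luciferase reporter above a set limit taken from the earlier primary screen, cut at about 130% in these data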;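 note: 0% = background signal of medium plus substrate and 100% = median of IL-6 with DMSO wells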
NFkB act STAT3ct = NF-kB reporter activators in human cells, counter-screen for STAT3 activator project | shares compounds with STAT3 act-1 | activation (% of control), % at 5.7 µM | NF-kappaB reporter activation | actives 11% (n = 1,200); in the data active = activation above about 120%;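 note: reporter induced by TNF-alpha stimulation; 100% = median of stimulated DMSO wells and 0% = no signal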
STAT1 act = STAT1 reporter activators, IFN-gamma induced, counter-screen for STAT3 activator project, cell-based, NIH 3T3, luciferase luminescence; shares compounds with STAT3 act-1; NIH 3T3 STAT1-luciferase reporter; activation (% of control), % at 5.7 µM; actives 13% (n = 1,200); AID 1318, 2008;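 active = activation above the solvent-only control well mean plus 3 SD, set per screening run, cut at about 120% in these data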;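 note: 100% = IFN-gamma with DMSO median signal so 100% means no change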
Starred values were filed as active, the others as inactive; . = no result shown.

SMILES	ABCB6 inh 2	FXN GAA850 act	AHR act	STAT3 act-1	others
CCCCn1c(=O)c(C(=O)Nc2ccsc2C(=O)OC)c(O)c2ccccc21	91.0	2.0	27.1	145.1*	STAT3 act-2=164.8*;NFkB act STAT3ct=112.2;STAT1 act=111.7
O=c1[nH]c(=S)n(C2CC2)c(O)c1/C=N/Nc1ccccc1	104.0	3.4	21.2	98.2
O=S(=O)(c1cccc(C(F)(F)F)c1)N1Cc2ccccc2-n2nncc2C1	96.0	-0.6	.	.
C=CC[C@@H](CC/C=C/C=C/CC/C=C\[C@@H]1CSC([C@@H]2C[C@@H]2C)=N1)OC	96.0	-0.9	-1.0	.
c1ccc2c(CNC3CCCCCC3)c[nH]c2c1	104.0	-3.6	18.8	151.7*	STAT3 act-2=139.2*;NFkB act STAT3ct=102.9;STAT1 act=93.1
C=CCN1Cc2ccccc2-n2nncc2C1	100.0	.	.	.
CC(C)Oc1cccc(C(=O)C2CCCN(Cc3ccon3)C2)c1 (stereo not drawn)	90.0	1.7	3.1	105.0
O=C(N/N=C/c1c(O)n(C2CCCCC2)c(=S)[nH]c1=O)c1ccccc1	12.0*	0.0	5.9	.
CN1CCc2nc3sc(C(=O)NC4CC4)c(N)c3cc2C1	101.0	2.0	55.4*	88.7
Cc1ccc(N2C(=O)NC(=O)/C(=C\c3cnc(-c4ccccc4)nc3)C2=O)cc1	96.0	4.1	-0.9	94.3
CNC(=O)O/N=C/c1nn(C(=O)C(C)(C)C)cc1Br	100.0	1.1	-0.3	.
NN=C(N)N	95.0	0.5	53.3*	.
O=C(NC(=S)N1CC1)c1ccccc1	97.0	2.5	.	.
Cc1cccc(-n2c(O)c(/C=C3/C(c4ccccc4)=Nc4ccccc43)c(=O)[nH]c2=O)c1	100.0	5.0	76.4*	.
Cc1cccc(N2C(=O)NC(=O)/C(=C/c3cc4c(cc3[N+](=O)[O-])OCO4)C2=O)c1	97.0	3.6	4.1	103.2
O=C1N(CN2CCOCC2)c2ccccc2C1(O)c1c[nH]c2ccccc12 (stereo not drawn)	99.0	0.3	9.6	136.1*	STAT3 act-2=120.6;NFkB act STAT3ct=99.9;STAT1 act=98.3
COC(=O)C1=C(c2ccccc2OCc2ccccc2)C[C@@H]2CC[C@H]1N2C(=O)NCCN1CCOCC1	98.0	-1.5	-0.6	.
Cc1c(N=Nc2c(O)n(Cc3ccccc3)c(=O)[nH]c2=O)c(=O)n(-c2ccccc2)n1C	106.0	2.1	-0.5	97.6
CC(C)n1c(=O)c(C=Nc2cccc([N+](=O)[O-])c2)c(O)n(CCc2ccccc2)c1=O	101.0	-0.7	20.0	136.6*	STAT3 act-2=139.2*;NFkB act STAT3ct=103.4;STAT1 act=103.7
CC(C)C/C(=N/O)c1c[nH]c2ccccc12	108.0	1.1	16.1	134.4*
COC(=O)c1ccccc1N=Cc1c(O)[nH]c(=S)[nH]c1=O	98.0	0.8	2.4	98.0
COc1ccc2nc3c(C)n(C)ccc-3c2c1	97.0	0.2	.	.
C=CCN1C(=O)NC(=O)/C(=C/c2ccc(N(C)C)c(Br)c2)C1=O	97.0	0.9	1.1	92.0
O=c1[nH]c(=S)n(C2CC2)c(O)c1/C=N/Nc1cccc2ccccc12	114.0	0.1	75.7*	132.2
O=c1[nH]c(=S)[nH]c(O)c1N=Nc1ccc2c(c1)OCO2	113.0	2.7	74.9*	96.1
SMILES	ABCB6 inh 2	FXN GAA850 act	AHR act	STAT3 act-1	others
O=C1NC(c2cccnc2)Nc2sc3c(c21)CCCC3 (stereo not drawn)	98.0	3.6	56.1*	92.9
c1ccc2c(CN3CCCCCC3)c[nH]c2c1	99.0	4.2	1.0	99.7
C=CCn1c(O)c(C(CC)=Nc2ccc(N(C)C)cc2)c(=O)[nH]c1=O	98.0	2.1	7.6	.
Cc1c(C)c2ccc(OCC(=O)N3CCC(C(=O)O)(c4ccccc4)CC3)c(C)c2oc1=O	100.0	-0.7	-0.6	.
CN1C(=O)C(Cc2c[nH]c3ccccc23)C(=O)N(C)C1=O	.	.	.	158.9*
CC1=NN(c2ccccc2)C(=O)/C1=C/c1c(O)[nH]c(=S)[nH]c1=O	109.0	-2.1	16.1	146.4*
Cc1ccc(NC(=O)CC[C@H]2O[C@@H](n3cnc4c(NC(=O)c5ccccc5)ncnc43)[C@H](O)[C@@H]2O)cc1C	99.0	.	.	.
c1ccc2c(c1)CN(Cc1ccc3c(c1)OCO3)Cc1cnnn1-2	100.0	0.2	.	.
CC1=NN(c2ccccc2)C(=O)/C1=C/c1c(O)[nH]c(=O)[nH]c1=O	103.0	1.0	6.7	142.6*	STAT3 act-2=135.0*;NFkB act STAT3ct=105.5;STAT1 act=104.0
CCN(CC)c1ccc(N=Cc2c(O)n(CCC3=CCCCC3)c(=O)[nH]c2=O)cc1	129.0	3.9	1.9	105.3
CC1=NN(c2ccccc2)C(=O)C1/C=C1\C(=O)NC(=O)N(c2ccc(C)c(C)c2)C1=O (stereo not drawn)	98.0	0.3	17.0	162.2*	STAT3 act-2=130.4;NFkB act STAT3ct=99.1;STAT1 act=98.6
CCN(CC)C(=O)c1ccc(NC(=O)CNC(C)c2cccc3ccccc23)cc1 (stereo not drawn)	94.0	0.0	-2.4	.
C=C1C(=O)O[C@@H]2C[C@@H](C)[C@H]3C=CC(=O)[C@]3(O)C[C@@H]12	99.0	13.9*	-0.7	.
Cc1cc(C)cc(N2C(=O)NC(=O)/C(=C\c3cc(C)n(C)c3C)C2=O)c1	97.0	1.0	-4.7	74.6
CC1=NN(c2ccccc2)C(=O)C1/C=C1\C(=O)NC(=O)N(c2cc(C)cc(C)c2)C1=O (stereo not drawn)	106.0	-0.4	13.6	158.8*	STAT3 act-2=142.2*;NFkB act STAT3ct=104.7;STAT1 act=103.3
CC(C)C1C(C#N)=C(N)Oc2c1c(=O)oc1ccccc21 (stereo not drawn)	102.0	1.5	.	.
CC1=NN(c2ccccc2)C(=O)C1/C=C1/C(=O)NC(=O)N(c2cccc(C)c2)C1=O (stereo not drawn)	.	.	.	150.5*
CC1=NN(c2ccccc2)C(=O)C1/C=C1/C(=O)NC(=O)N(c2cc(C)cc(C)c2)C1=O (stereo not drawn)	108.0	1.6	8.6	144.3*
CN(C)C1C(=O)C(C(N)=O)=C(O)C2(O)C(=O)C3=C(O)c4c(O)cccc4C(C)(O)C3CC12 (stereo not drawn)	99.0	17.3*	-4.5	.
COc1ccc(OC(=O)N(C)C[C@H]2OCc3cnnn3CCCC(=O)N([C@H](C)CO)C[C@@H]2C)cc1	98.0	-0.9	.	.
